Reference: ChEMBL document CHEMBL2062493, “Synthesis and evaluation of [¹¹C]Cimbi-806 as a potential PET ligand for 5-HT₇ receptor imaging” (Bioorg Med Chem, 2012)
pKi: −log10 of the molar value.

Legend:
[1] = Drug uptake in Danish Landrace pig thalamus at 468+/-31 MBq, iv up to 20 mins by PET scanning; type: ADME, organism-based, Sus scrofa; settings: in vivo
How it was run: (§1)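 Images were co-registered to an MRI atlas of the pig brain. Striatum was the mean of caudate and putamen, thalamus the mean of lateral and medial thalamus, and each region left/right averaged. Uptake is expressed as SUV (kBq/mL normalized to injected dose per kg). For the blocking condition, SB-269970 was infused at 0.5–1.0 mg/kg/h from 30 min before the second scan.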

[2] = Free fraction in Danish Landrace pig plasma at 5 MBq after 3 hrs by equilibrium dialysis; type: ADME, cell-free, Sus scrofa
[3] = Drug uptake in Danish Landrace pig striatum pre-treated with SB269970 at 468+/-31 MBq, iv administered 30 mins post SB269970-treatment measured up to 20 mins by PET scanning; type: ADME, organism-based, Sus scrofa; settings: in vivo; how it was run: as §1
[4] = Drug uptake in Danish Landrace pig thalamus pre-treated with SB269970 at 468+/-31 MBq, iv administered 30 mins post SB269970-treatment measured up to 20 mins by PET scanning; type: ADME, organism-based, Sus scrofa; settings: in vivo; how it was run: as §1
[5] = Drug uptake in Danish Landrace pig cerebellum at 468+/-31 MBq, iv up to 20 mins by PET scanning; type: ADME, organism-based, Sus scrofa; settings: in vivo; how it was run: as §1
[6] = Drug uptake in Danish Landrace pig cerebellum pre-treated with SB269970 at 468+/-31 MBq, iv administered 30 mins post SB269970-treatment measured up to 20 mins by PET scanning; type: ADME, organism-based, Sus scrofa; settings: in vivo; how it was run: as §1
[7] = Drug uptake in Danish Landrace pig striatum at 468+/-31 MBq, iv up to 20 mins by PET scanning; type: ADME, organism-based, Sus scrofa; settings: in vivo; how it was run: as §1
[8] = Drug uptake in Danish Landrace pig cerebellum at 468+/-31 MBq, iv after 20 mins by PET scanning; type: ADME, organism-based, Sus scrofa; settings: in vivo; how it was run: as §1
[9] = Drug uptake in Danish Landrace pig thalamus at 468+/-31 MBq, iv after 20 mins by PET scanning; type: ADME, organism-based, Sus scrofa; settings: in vivo; how it was run: as §1
[10] = Drug uptake in Danish Landrace pig striatum at 468+/-31 MBq, iv after 20 mins by PET scanning; type: ADME, organism-based, Sus scrofa; settings: in vivo; how it was run: as §1
[11] = system: Plasma; test: Drug metabolism in Danish Landrace pig plasma pre-treated with SB269970 at 468+/-31 MBq, iv administered 30 mins post SB269970-treatment measured upto 90 mins; type: ADME, organism-based, Sus scrofa; settings: in vivo
How it was run: (§2)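 Blood was drawn at 2.5–90 min and centrifuged; plasma was filtered 0.45 µm and analysed for parent and radiometabolites by column-switching HPLC with online radioactivity detection. For the blocking condition, SB-269970 was infused at 0.5–1.0 mg/kg/h from 30 min before the second scan and continued throughout it.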

[12] = system: Plasma; test: Drug metabolism in Danish Landrace pig plasma at 468+/-31 MBq, iv; type: ADME, Sus scrofa; how it was run: as §2
[13] = Displacement of [3H]SB269970 from 5HT7R in Danish Landrace pig brain section after 2 hrs by autoradiography; design: species or system Sus scrofa
How it was run: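 Pig brain sections incubated 2 h with [3H]SB-269970 plus varying competitor in 50 mM Tris–HCl pH 7.4. Washes were 3 × 5 min in ice-cold buffer, then a dip in ice-cold water. Sections were dried and exposed to tritium-sensitive plates for 14 days. Specific binding (total minus non-specific) was plotted against competitor concentration.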

[14] = Lipophilicity, log D of the compound at pH 7.4 by HPLC analysis; type: physicochemical; settings: buffer
How it was run: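 Measured by RP-HPLC on a C8 column at 37 °C with 50:50 25 mM sodium phosphate pH 7.4/MeOH at 2 mL/min and UV detection at 254 nm. LogD was derived from log retention factor via a calibration line of reference compounds with known logD.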

Compound | Drug uptake [1] | fraction unbound at 3 h, 5 MBq [2] | Drug uptake [3] | Drug uptake [4] | Drug uptake [5] | Drug uptake [6] | Drug uptake [7] | Drug uptake [8] | Drug uptake [9] | Drug uptake [10] | Drug metabolism [11] | Drug metabolism [12] | pKi [13] | logD [14]
COc1cccc(OC)c1-c1cccc(CCN(C)[11CH3])c1 | Active | 0.235 | Not Active | Not Active | Active | Not Active | Active | Not Active | Not Active | Not Active | Active | Active |  | 
COc1cccc(OC)c1-c1cccc(CCN(C)C)c1 |  |  |  |  |  |  |  |  |  |  |  |  | 8.05 | 4.4
